An excerpt weighted towards active compounds, which were near 3.1% of everything screened.
Ecoli rRNA inh: inhibits bacterial ribosomal RNA function over humanized ribosomes; E. coli WT GFP vs humanized-ribosome RFP mutants, fluorescence, 24 h; active compounds read low; DMSO median 0, no signal -100; hit rate 1.6% among 350,000; GFP signal change (wild-type ribosome), % (test concentration not listed); AID 720706;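 active means significant combined selectivity score with lowered wild-type GFP, culture density cut under 30%, mutant RFP and density less affected; inactive means any of these conditions unmet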
GSIS activator: GLuc luminescence reporter in INS-1E cells, primary screen for activators of glucose-dependent secretion of insulin. INS-1E GLuc reporter insulin secretion, 2-3 h. AID 743287. activation, % at 16.6 µM. hit rate 0.61% among 370,000;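 active means lowest replicate activation of at least 40%, so every replicate reaches that level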;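 further: 0% = median of neutral control wells and 100% = median of IBMX positive control wells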
F508del corr: correctors of CFTR F508del function in bronchial epithelial cells. CFBE cells, YFP halide quenching; stimulated with forskolin plus potentiator P3; % fluorescence drop versus neutral controls. activity (quench increase), % at 7.58 µM. hit rate 0.36% among 350,000;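 active means mean added fluorescence quench of at least 8% versus neutral control, with both replicates also reaching 8%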;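 further: cells transiently co-express mutant CFTR-F508del with the halide-sensitive YFP; corrector assay measuring rescue of mutant channel to the surface after 24 h compound exposure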
Cneo AK release: causes C. neoformans cell lysis | adenylate kinase release luminescence, 4 h; normalised: neutral wells 0, clomiphene wells 100 | lysis activity, % at 15 µM | hit rate 0.2% among 360,000 | AID 651654;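 active means mean lysis activity across replicates of at least 80%, whatever share of replicates individually reach that level; inactive means mean lysis activity below 80%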
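Signal: Adenylate kinase release luminescence | Assay system: Log-phase Cryptococcus neoformans yeast cells | Input: Cells at 5 × 10^6 per mL | Buffer or medium: Fresh YPD growth medium | Compound: Single dose | Schedule: Static 4 h at 37 °C with compound, 1 h detection | Controls: Clomiphene | Read-out: Luminescence rise reflecting yeast cell lysis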
Env fusion inh: HIV envelope-mediated fusion inhibition | HeLa-JRFL Env/CEM21 cell fusion, luciferase | hit rate 1.1% among 360,000 | inhibition, % at 12.3 µM;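 active means mean replicate inhibition score of at least 50 and every replicate individually at or above 50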;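 further: 0% = plate neutral controls and 100% = maraviroc near 300 nM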
miR-122 sensor: inhibitors of miR-122 in Huh7 cells. Huh7 miR-122 Renilla luciferase sensor, 48 h; neutral wells = 0, positive control = 100. activation (reporter increase), % at 12.5 µM. hit rate 0.3% among 340,000;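 active means mean replicate activation score at least 90 and every replicate individually at or above 90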;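 further: higher luciferase means less miR-122 activity so hits act as miR-122 inhibitors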
An asterisk follows results filed as active; x = not tested or not shown; [ ] = dose if it differs, or a comment.

SMILES | Ecoli rRNA inh | GSIS activator | F508del corr | Cneo AK release | Env fusion inh | miR-122 sensor
Cc1cc(NC(=O)CS(=O)(=O)c2cn(Cc3ccc(F)cc3)c3ccccc23)no1 | 1.2 | x | -0.8 | 1.6 | 79.3* | 6.0
Cc1noc(C)c1S(=O)(=O)Nc1ccc2c(c1)C(=O)N([C@H](C)CO)C[C@H](C)[C@H](CN(C)S(=O)(=O)c1cccs1)OCCCC[C@@H](C)O2 | 1.2 | 7.0 | 0.3 | 1.5 | -34.5[16.7 µM] | 1.3[16.7 µM]
C[C@H](CO)N1C[C@H](C)[C@@H](CN(C)Cc2ccccc2)Oc2cc(-c3ccccc3)ccc2S1(=O)=O | -0.2 | -15.1 | 2.8 | x | 46.3[16.7 µM] | 39.4[16.7 µM]
N=c1n(CCN2CCOCC2)c2ccccc2n1CC(O)COc1ccccc1 (centres undefined) | x | x | x | 1.7 | x | 2.4
COc1ccccc1NC(=O)Nc1cnccn1 | 3.4 | -10.5 | x | x | 29.6 | -19.4
CCOCc1nnc(NS(C)(=O)=O)s1 | x | x | x | -0.3 | -26.0 | 268.5*
CCOC(=O)c1cc(OC(=O)c2cccs2)n(-c2ccccc2)n1 | -17.7* | -0.1 | -4.1 | 0.8 | x | 1.7
COc1ccc(-n2sc3ccc(F)cc3c2=O)cc1 | -34.3 | 31.6 | -0.1 | -2.6 | 1.2 | -4.5
Cc1onc(-c2ccccc2Cl)c1C(=O)N(Cc1nc(-c2ccccc2)no1)C1CCCCC1 | x | 3.1 | x | -1.2 | 87.9* | 10.5
COc1ccc(CN(C)C[C@@H]2OCCCC[C@H](C)Oc3ccc(NS(=O)(=O)c4ccccc4)cc3C(=O)N([C@@H](C)CO)C[C@@H]2C)cc1 | -0.1 | -14.4 | 0.6 | 3.0 | -17.1[16.7 µM] | 0.7[16.7 µM]
CNC[C@@H]1OCCCC[C@@H](C)Oc2ccc(NC(=O)Nc3ccc(C(F)(F)F)cc3)cc2C(=O)N([C@H](C)CO)C[C@@H]1C | 4.6 | 0.1 | 0.2 | x | -2.0[16.7 µM] | 2.5[16.7 µM]
COc1ccc(-c2nn3c(-c4ccco4)nnc3s2)cc1OC | x | x | x | -1.1 | -41.2 | -15.4
CCC(=O)N(C)C[C@H]1N[C@@H](CO)[C@H]1c1ccc(-c2cccc(C#N)c2)cc1 | -2.0 | -1.1 | -1.0 | x | x | x
O=C(C[C@H]1CC[C@H]2[C@@H](COC[C@@H](O)CN2C(=O)c2cnccn2)O1)NCc1ccc(Oc2ccccc2)cc1 | 1.3 | 8.7 | 1.1 | 0.1 | 19.2 | 5.9[16.7 µM]
COc1ccc2c3c([nH]c2c1)[C@H](CO)N(C(=O)c1ccccc1)CC31CN(Cc2cccnc2)C1 | 0.7 | -4.8 | -2.7 | x | 3.1[16.7 µM] | x
Cc1ccc(S(=O)(=O)N(C)C[C@@H]2Oc3c(NS(C)(=O)=O)cccc3C(=O)N([C@H](C)CO)C[C@H]2C)cc1 | -0.8 | 6.2 | -3.1 | 2.2 | 0.3[16.7 µM] | -0.8[16.7 µM]
COc1cccc(-c2ccc3c(c2)[C@@H]2[C@@H](CCN2Cc2ccccc2OC)[C@@H](CO)N3)c1 | 2.2 | 29.2 | 0.9 | 0.0 | x | 2.1[16.7 µM]
C[C@@H]1CN([C@H](C)CO)C(=O)c2cc(/C=C/c3ccccc3)cnc2O[C@H]1CN(C)C(=O)C1CC1 | 1.2 | -6.0 | -1.9 | x | -16.5[16.7 µM] | -3.6[16.7 µM]
COc1ccc2c(c1OC)C(=O)OC2Nc1ccccc1S(=O)(=O)C(F)F (centres undefined) | x | 5.9 | x | 93.8* | -5.2 | -4.0
COc1ccc(-c2cnc(N)nc2-c2ccc(OC)cc2)cc1 | -11.2 | 52.0* | 1.9 | -3.2 | 35.7 | x
COc1cc(OC)c2c(-c3cccc(-c4ccc(N(C)C)cc4)c3)cc(=O)oc2c1 | 3.0 | 11.8 | 6.3 | 0.1 | -164.4 | 97.2*
CCOC(=O)c1c(NC(=O)COC(=O)c2ccccn2)sc2c1CCC2 | -17.7* | 14.7 | -1.6 | 0.0 | -21.8 | 0.3
CO[C@H]1CN(C)C(=O)c2ccc(NC(=O)c3ccc4c(c3)OCO4)cc2OC[C@H](C)N(CC2CC2)C[C@H]1C | 4.2 | 20.2 | 0.6 | 0.5 | x | x
O=C(/C=C/Nc1ccccc1Oc1ccccc1)c1ccco1 | -32.4* | 16.8 | -2.1 | -2.3 | -4.2 | 37.5
CC(C)(C#N)Cc1cc(CC(C)(C)C#N)cc(C(C)(C)C)c1 | -1.1 | 1.5 | -0.2 | 2.5 | 33.2 | 0.4
SMILES | Ecoli rRNA inh | GSIS activator | F508del corr | Cneo AK release | Env fusion inh | miR-122 sensor
Cc1onc(-c2c(F)cccc2Cl)c1C(=O)OCC(=O)NC(c1ccccc1)c1ccccc1 | x | -24.3 | x | 0.9 | 93.5* | -0.9
C[C@@H]1CCCCO[C@H](CN(C)CC2CC2)[C@H](C)CN([C@@H](C)CO)C(=O)c2cc(NS(=O)(=O)c3ccccc3)ccc2O1 | 0.4 | 12.7 | 2.4 | 2.7 | -6.3[16.7 µM] | -6.6[16.7 µM]
CN(C)C(=O)C[C@H]1CC[C@@H]2[C@H](COC[C@H](O)CN2S(=O)(=O)c2ccccc2Cl)O1 | -4.5 | 3.1 | 0.8 | -0.4 | -3.3[16.7 µM] | 3.9[16.7 µM]
CCCNC(=O)N1CC2(C1)[C@@H](c1ccccc1)[C@@H](CO)N2CC1CC1 | 2.1 | -14.8 | 1.6 | x | x | x
O=C(Nc1ccc(Cl)c(C(F)(F)F)c1)[C@@H]1CC=C[C@@H]2CCN(Cc3ccc(Cl)c(Cl)c3)C(=O)[C@@H]21 | 9.6 | -5.1 | 4.0 | 0.8 | 84.2* | -1.8
Cc1ccc(S(=O)(=O)N2CC[C@@H]3[C@H]2c2cc(C#Cc4cccnc4)ccc2N(C)[C@H]3CO)cc1 | -1.3 | 13.3 | 1.8 | -4.3 | x | -14.7[16.7 µM]
C[C@@H]1CN([C@@H](C)CO)C(=O)c2cc(NC(=O)CCC(F)(F)F)ccc2O[C@@H](C)CCCCO[C@H]1CN(C)Cc1ccc(C(=O)O)cc1 | 2.4 | 7.7 | -1.5 | -0.7 | -10.6[16.7 µM] | 12.4[16.7 µM]
Cc1ccc(S(=O)(=O)Nc2ccc3c(c2)C(=O)N([C@@H](C)CO)C[C@@H](C)[C@H](CN(C)Cc2ccc(C(F)(F)F)cc2)OCCCC[C@@H](C)O3)cc1 | -0.7 | -11.1 | 4.3 | 33.6 | 107.8*[16.7 µM] | -15.6[16.7 µM]
CCN(CC)CCNC(=S)Nc1ccc2nc(N3CCN(CC)CC3)cc(C)c2c1 | 9.2 | 47.6* | -2.1 | 0.0 | 0.1 | x
S=C1NC2(CCCCCC2)NN1c1ccccc1 | x | 19.0 | -1.1 | x | 55.4* | x
CCc1n[nH]c(=S)n1/N=C/c1c(O)ccc2ccccc12 | -10.0 | -22.8 | 0.1 | 2.8 | 56.1* | 4.3
Cc1ccc(S(=O)(=O)N(Cc2ccc(Cl)cc2)c2ccccc2C(=O)NCc2ccco2)cc1 | x | -6.4 | x | x | 68.8* | x
O=C(NNC(=O)c1cccc2ccccc12)c1cccc(Br)c1 | -21.9* | -14.1 | -0.2 | 0.1 | 8.3 | x

Screening data from PubChem BioAssay.
